# Shown are actives, neighbours in structure and some others; about 3.1% of the full set was active somewhere.
# KCNQ1 block: inhibitors of human KCNQ1 channel, primary screen, cell-based, thallium flux, high-throughput; Potassium voltage-gated channel subfamily KQT member 1 (Homo sapiens), P51787; CHO-K1 KCNQ1, FluxOR thallium flux fluorescence; hits give high values; B-score at 10 µM; 1.3% of 310,000 active; AID 2642, 2010;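 active means compounds whose thallium flux B-score, printed positive for inhibition, exceeds three library SD while starting fluorescence stays within three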;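 further: channel opened by potassium depolarization with thallium stimulus after 20 min compound exposure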
# KCNQ1 pot: potentiators or activators of KCNQ1 channel, primary screen, cell-based, thallium flux, high-throughput; CHO-K1 KCNQ1, thallium flux FluxOR fluorescence; hits give high values; B-score at 10 µM; 0.35% of 310,000 active; AID 2648, 2010;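 active means fluorescence ratio B-score, a plate-corrected score, at least three library SD, with initial intensity B-score within 5 SD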
#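 Doses: Single concentration per compound, DMSO matched to controls | Test system: KCNQ1-transfected CHO-K1 cells | Timing: 90 min dye loading and 20 min compound exposure, both at room temperature | Measured by: Kinetic FluxOR thallium fluorescence, 10-s 1-Hz baseline, 110-s post-stimulus read | Medium: Assay buffer with matched DMSO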
# KCNK3 block: human KCNK3 channel inhibitors, primary screen, CHO cells, FluxOR thallium flux, B-score; Potassium channel subfamily K member 3 (Homo sapiens), O14649; FluxOR fluorescence; hits give low values; B-score at 10 µM; 0.84% of 340,000 active;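 active means B-score under library mean minus 4 SD, starting fluorescence ratio at most library mean plus 5 SD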;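 further: more negative B-score means stronger inhibition of thallium flux through KCNK3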
# Target sequence (O14649 whole entry, looked up): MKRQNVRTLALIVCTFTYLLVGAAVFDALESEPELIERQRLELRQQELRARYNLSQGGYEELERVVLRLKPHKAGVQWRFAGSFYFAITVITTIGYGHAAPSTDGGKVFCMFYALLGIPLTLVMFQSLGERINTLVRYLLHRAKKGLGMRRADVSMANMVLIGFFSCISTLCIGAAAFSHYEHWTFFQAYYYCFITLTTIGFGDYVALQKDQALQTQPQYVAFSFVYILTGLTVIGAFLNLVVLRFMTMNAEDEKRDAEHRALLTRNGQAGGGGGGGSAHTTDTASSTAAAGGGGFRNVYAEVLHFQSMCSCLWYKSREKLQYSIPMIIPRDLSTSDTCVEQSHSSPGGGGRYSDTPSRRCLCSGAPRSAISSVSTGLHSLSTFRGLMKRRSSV
# KCNK9 block: KCNK9 potassium channel inhibitors, primary screen, HEK293 cells, thallium flux; 1.2% of 310,000 active; B-score at 10 µM; FluxOR thallium flux fluorescence; hits give low values; Potassium channel subfamily K member 9 (Homo sapiens), Q9NPC2;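 active means ratio B-score over 3 SD below the library mean, with starting fluorescence within 5 SD of its mean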;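 further: negative B-score means less thallium flux so channel inhibition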
# hERG rescue: hERG rescue from dofetilide block, primary screen, cell-based, CHO-hERG, FluxOR thallium flux, dofetilide IC70 | dofetilide IC70 present | activation (rescue from dofetilide block), less the hit threshold, % at 10 µM | 0.51% of 310,000 active;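 active means activation above the mean of controls blocked by dofetilide plus 5 SD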;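 further: thallium influx through hERG after potassium depolarization seen as dye fluorescence rise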
# Hits are given with their value; - = inactive; . = no result given.
SMILES,KCNQ1 block,KCNQ1 pot,KCNK3 block,KCNK9 block,hERG rescue
COc1ccc(NC2CCCN(C(=O)c3ccc4nc(C)c(C)nc4c3)C2)cc1OC (stereo not drawn),-,-,-,-,-
COC(=O)/C=C/S(=O)(=O)c1ccc(NC(C)=O)cc1,6,-,-,-,-
Cc1c(NC(=O)CN2C(=O)NC(C)(c3ccccc3)C2=O)c(=O)n(-c2ccccc2)n1C (stereo not drawn),-,-,-,-,5.8
COc1cc2[nH]c(=O)n(CCC(=O)NCCCN3CCN(c4ccccc4F)CC3)c(=O)c2cc1OC,-,-,-,-,-
CN=C1S/C(=C\c2ccc(N3CCCC3)c(F)c2)C(=O)N1C,11,-,-,-,-
O=C(c1ccc(OCCN2CCCCC2)cc1)c1c(-c2ccc(O)cc2)sc2cc(O)ccc12,9,-,-,-,-
CC(Oc1ccc(Cl)cc1Cl)C(=O)Nc1cccnc1 (stereo not drawn),-,-,-,-,6.5
CCC(C)c1ccc(S(=O)(=O)N2CCN(C(=O)c3ccc(Cl)c(S(=O)(=O)N4CCOCC4)c3)CC2)cc1 (stereo not drawn),.,.,-9.65,.,.
O=C(c1ccccc1)N1CCN(CC(O)Cn2ccc3ccccc32)CC1 (stereo not drawn),-,-,-,-,-
O=C(CN1CCOCC1)Nc1ccc(Cl)c(Cl)c1,-,-,-,-,5.9
CC1Cc2ccccc2N1C(=O)Cn1c(=O)oc2cc(S(=O)(=O)N3CCCCC3)ccc21 (stereo not drawn),-,-,-,-7.2,-
CC(C)NC(=O)C1CCN(C(=O)c2cc3sccc3n2Cc2ccc(F)cc2)CC1,-,-,-,-,5.0
CCN(CC)S(=O)(=O)c1ccc(C(=O)NCc2n[nH]c(=S)n2-c2ccc(Cl)c(Cl)c2)cc1,-,-,-,-,-
O=C(Nc1ccccc1Cl)C1C(c2ccccc2)C1(Cl)Cl (stereo not drawn),6,-,-,-,-
COc1cc(/C=C2\C(=O)N(C)C(=S)N2C)ccc1O,-,15,-,-,-
CCOC(=O)C1CCN(C(=O)Cc2c(C(=O)O)n(CC)c3ccccc23)CC1,-,-,-,-,5.5
Cc1ccc(C(=O)Nc2nc(-c3ccco3)c(-c3ccco3)s2)o1,.,.,-10.8,.,.
NCCNc1ccc(C(=O)N2c3ccccc3Sc3ccccc32)cc1[N+](=O)[O-],8,-,-,-,-
CCCCn1nnc(NC(=O)c2ccc(-c3cccc([N+](=O)[O-])c3)o2)n1,-,-,.,-,22
Cc1ccc(C(=O)n2nc(-c3ccccc3)nc2NCc2ccco2)cc1,-,-,-,-,-
O=C(COc1ccc([N+](=O)[O-])cc1)NNC(=O)c1cccs1,-,-,-,-,-
COc1cccc(OC)c1C(=O)Nc1ccncc1,-,-,-,-,-
O=C(Nc1ccc(Cl)cc1)N1CCC(c2nc(-c3cccs3)no2)CC1,6,-,-,-,-
Cc1nc2sccn2c1-c1nc(-c2cc3ccccc3o2)cs1,-,-,-,-7.14,-
O=C(COC(=O)c1ccc(S(=O)(=O)N2CCCC2)cc1)Nc1ccccc1,.,.,-,.,.
SMILES,KCNQ1 block,KCNQ1 pot,KCNK3 block,KCNK9 block,hERG rescue
COCCN(C(=O)c1cc(CN2C(=O)c3ccccc3C2=O)ccc1OC)c1c(N)n(CC(C)C)c(=O)[nH]c1=O,.,.,-,.,.
Cc1ccc(OCCSc2nc(NC(C)C)nc(NC(C)C)n2)cc1,6,-,-,-,-
Cc1ccc2nc(/C(C#N)=C\c3ccc(N4CCCCC4)c([N+](=O)[O-])c3)[nH]c2c1,8,-,-,-,-
CCOC(=O)c1c(NC(=O)CSc2nnnn2CC)sc(C)c1C,-,-,-,-7.66,-
CC(C)c1nnc(NC(=O)Cc2ccccc2[N+](=O)[O-])s1,-,-,-,-,-
CCOC(=O)c1sc(NC(=O)CSc2nc(-c3ccco3)cc(C(F)(F)F)n2)c(C#N)c1C,-,-,-,-,-
CCCCCCOc1ccc(/C(C)=N/NC2=NCCN2)cc1,13,-,-,-,-
O=C(O)CCCCCNC(=O)c1ccc(Br)cc1,-,-,-,-,-
CCOC(=O)c1c(NC(=O)Cn2nnc3ccccc32)sc2c1CCC(C)C2 (stereo not drawn),-,-,-,-,-
CC(C)OCCCNC(=O)C1CCN(S(=O)(=O)c2ccc3nc4c(c(C(=O)O)c3c2)CCCCC4)CC1,-,-,-,-,-
CS(=O)(=O)N(CC(=O)N1CCN(Cc2ccccc2)CC1)c1cccc([N+](=O)[O-])c1,-,-,-,-,-
COc1cc(/C=N/N=C(N)N)ccc1OCc1ccccc1Cl,10,-,-,-,-
Cc1nnc(Sc2cc(NCCO)c([N+](=O)[O-])c3nonc23)s1,8,-,-,-,-
COc1ccc(OC)c2c1C(=O)c1ccccc1C2=O,-,-,.,-,-
NC(=O)c1cccnc1Nc1cccc([N+](=O)[O-])c1,-,-,-,-,9.4
COc1ccc2[nH]c3c(c2c1)CCN1C(=O)N([C@@H](C)C(=O)NCc2ccc(C)cc2)C(=O)[C@]31C,-,-,-,-,-
CCc1cccc(CC)c1NC(=O)COC(=O)C1(c2ccc(Cl)cc2)CCCC1,-,-,-,-7.1,-
CC1=NN(c2ccccc2)C(=O)/C1=C/c1ccc(Cl)cc1,8,-,-,-,-
COc1ccc(CNC(=S)Nc2ccc(F)c(Cl)c2)cc1OC,-,-,-,-,4.9
CC(C)C[C@@H](CN1CCCC1CN1C(=S)NC[C@@H]1Cc1ccc(O)cc1)N1C[C@H](Cc2ccc(O)cc2)N(CCc2ccccc2)C1=S (stereo partly drawn),.,.,-,.,.
CCOc1ccc(S(=O)(=O)NCCC(=O)NC2CCCCC2)cc1,-,-,-,-,-
Cc1ccc(S(=O)(=O)Nc2ccc(O)c3ccccc23)c(C)c1,-,-,-,-,9.0
O=C(O)C1CCN(S(=O)(=O)c2ccc(N3CCOCC3)c([N+](=O)[O-])c2)CC1,-,-,-,-,-
O=C(COc1ccc(C(=O)c2ccccc2)cc1)Nc1cccnc1,-,-,-,-,16
COc1ccc(N/C=C(\C#N)c2nc3ccccc3n2C)c(OC)c1,-,-,-,-7.02,-
SMILES,KCNQ1 block,KCNQ1 pot,KCNK3 block,KCNK9 block,hERG rescue
COC(=O)c1ccccc1NC(=O)c1ccc2c(c1)OCCCO2,-,-,-,-6.8,-
Nc1ccc(C(=O)OCC(=O)N2c3ccccc3Sc3ccccc32)cc1[N+](=O)[O-],.,.,-,.,.
O=C(/C=C/c1ccccc1Br)c1ccc2c(c1)OCO2,-,-,-,-,-
COc1ccc(-c2ccc(SCC(=O)c3cccs3)nn2)cc1OC,-,-,-,-,-
CCCCC(OC(=O)CN1C(=O)COc2ccccc21)C(=O)NC1CCCCC1 (stereo not drawn),-,-,-,-,-
COc1cc(OC)c(OC)cc1/C=C1\CCC/C(=C\c2cc(OC)c(OC)cc2OC)C1=O,-,-,-,-,-
COc1cccc(C(=O)NC(C)c2cccc3ccccc23)c1OC (stereo not drawn),-,-,-,-,-
